Experimental data from different studies.
Lines come from different studies, so protocols differ.
Target: Homeodomain-interacting protein kinase 1 (HIPK1, Homo sapiens, UniProt Q86Z02)

CN(C)c1nccc(-c2cnc3ncccn23)n1 — remaining binding (binding; 1 µM): 44%
O=C(NCCCN1CCOCC1)c1ccc(Nc2ncc(Cl)c(-c3ccc(Cl)s3)n2)cc1 — remaining binding (binding; competition with immobilised ligand; 1 µM): 8.7%
C=CC(=O)N1CCC(C(=O)NCC(=O)N2CCN(c3nc(-c4cnc(N)nc4C(F)F)nc(N4CCOCC4)n3)CC2)CC1 — remaining binding (binding; competition with immobilised ligand; 1 µM): 97%
Cc1cc(-n2nc(Cc3cc(F)cc(C(F)(F)F)c3)nc2C)ccc1C(N)=O — remaining binding (cell-free assay; competition with immobilised ligand; 1 µM): 92%
O=C(NCC1CCOCC1)c1n[nH]cc1NC(=O)c1c(F)cccc1F — remaining binding (binding; competition with immobilised ligand; 1 µM): 69%
O=C(NS(=O)(=O)c1ccc(NCC2CCOCC2)c([N+](=O)[O-])c1)c1ccc(N2CCN(Cc3ccc(C(F)(F)F)cc3-c3ccc(Cl)cc3)CC2)cc1Oc1cnc2[nH]ccc2c1 — remaining binding (cell-free assay; competition with immobilised ligand; 1 µM): 84%
Nc1ncc2c(n1)-c1c([nH]c3ccc(C#CC4CC4)cc13)CCCC2 — remaining binding (binding; competition with immobilised ligand; 1 µM): 87%
COc1ncc2cc3ccccc3nc2c1C#N — remaining binding (cell-free assay; competition with immobilised ligand; 5 µM): 81%
COc1cnc(Nc2cccc(S(N)(=O)=O)c2)nc1N1CCN(c2ccccc2)C(=O)C1 — remaining binding (binding; competition with immobilised ligand; 1 µM): 79%
FC(F)(F)Oc1cccc(-c2cnc3ccc(-c4ccncc4)nn23)c1 — remaining binding (cell-free assay; competition with immobilised ligand; 5 µM): 0.15%
c1cnn2ncc(-c3ccnc(N4CCC45COC5)n3)c2c1 — remaining binding (binding; 1 µM): 29%
CCCCN(CCCC)C(=O)CN1C[C@@H](c2cc(OC)c3c(c2)OCO3)[C@H](C(=O)O)[C@H]1CC(C)(C)CCC — remaining binding (cell-free assay; competition with immobilised ligand; 1 µM): 77.3%
O=C(c1ccc(Nc2nccc(-c3cc4ccccc4s3)n2)cc1)N1CCC(N2CCCC2)CC1 — remaining binding (binding; competition with immobilised ligand; 1 µM): 13%
Cc1c(C(=O)O)cc(-c2ccc(C3CCNCC3)cc2)c2ccc(-c3ccc(C(F)(F)F)cc3)cc12 — remaining binding (binding; competition with immobilised ligand; 1 µM): 100%
N[C@H]1CCN(c2nccc(-c3cnn4ncccc34)n2)C1 — remaining binding (binding; 1 µM): 54%
CCN1CCN(Cc2ccc(C(=O)Nc3ccc(C)c(Oc4ccc5c(c4)CC(=O)N5)c3)cc2C(F)(F)F)CC1 — remaining binding (binding; competition with immobilised ligand; 1 µM): 83%
Cc1cnn2ncc(-c3ccnc(N(C)C)n3)c2c1 — remaining binding (binding; 1 µM): 39%
FC(F)(F)c1ccc2c(c1)nc(-c1cccnc1)n2C1CC1 — remaining binding (cell-free assay; competition with immobilised ligand; 1 µM): 100%
Cc1cnc(Nc2ccc(C(=O)N3CCC(N4CCCC4)CC3)cc2)nc1-c1cc2ccccc2s1 — remaining binding (binding; competition with immobilised ligand; 1 µM): 2.2%
C[C@H]1CCN(c2nccc(-c3cnn4ncccc34)n2)C1 — remaining binding (binding; 1 µM): 40%
COc1ccc2cc(OCC3(C(=O)O)CN(C(=O)c4ccc(F)cc4)C3)ccc2c1 — remaining binding (cell-free assay; competition with immobilised ligand; 1 µM): 100%
